Rtt109 HAT inh: inhibitors of C. albicans Rtt109/Vps75 HAT, primary screen, biochemical, ThioGlo CoA-SH fluorescence, plate reader. Histone acetyltransferase RTT109 (Candida albicans (strain SC5314 / ATCC MYA-2876)), …. purified Rtt109/Vps75, 4 h. inhibition, % at 34.9 µM. 330,000 compounds, 0.16% hits. AID 540336, 2011;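 active = inhibition of at least 50% in every replicate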
PglD DTNB: C. jejuni PglD acetyltransferase inhibitors, primary screen, biochemical, DTNB colorimetric, single point | UDP-N-acetylbacillosamine N-acetyltransferase PglD (Campylobacter jejuni) | purified PglD enzyme, DTNB colorimetric CoA detection | inhibition, % at 12.5 µM | 360,000 compounds, 0.098% hits; in the data active = inhibition above about 16%, passing the limit was not always enough
SR-BI DiI inh: inhibitors of SR-BI mediated HDL lipid uptake, primary screen, ldlA[mSR-BI] cells, fluorescence, single point | inhibition, % at 12.5 µM | 320,000 compounds, 0.96% hits | Scavenger receptor class B member 1 (Mus musculus), Q61009 | ldlA[mSR-BI] CHO cells, DiI-HDL uptake fluorescence, 3 h;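 active = mean replicate inhibition of at least 70% and a set share of replicates each scoring 70 or more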;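 also: 0% = median of neutral control wells and 100% = median of positive control wells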
Target sequence (Q61009 whole entry, looked up): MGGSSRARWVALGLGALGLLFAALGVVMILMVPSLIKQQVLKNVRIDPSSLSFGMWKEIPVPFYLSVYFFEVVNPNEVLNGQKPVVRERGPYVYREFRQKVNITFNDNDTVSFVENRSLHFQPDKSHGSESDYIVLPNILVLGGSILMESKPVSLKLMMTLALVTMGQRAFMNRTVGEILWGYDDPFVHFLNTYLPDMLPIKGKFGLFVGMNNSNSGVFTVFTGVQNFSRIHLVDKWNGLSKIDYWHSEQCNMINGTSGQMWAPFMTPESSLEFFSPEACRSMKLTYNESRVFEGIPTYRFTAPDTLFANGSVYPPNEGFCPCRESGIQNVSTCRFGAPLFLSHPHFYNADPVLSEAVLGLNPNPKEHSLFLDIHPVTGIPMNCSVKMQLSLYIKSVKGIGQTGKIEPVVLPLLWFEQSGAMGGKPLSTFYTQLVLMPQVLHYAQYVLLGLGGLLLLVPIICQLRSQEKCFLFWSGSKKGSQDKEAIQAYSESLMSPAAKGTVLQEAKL
Glyco luc inh: increase of ERlucT glycosylation luciferase signal, primary screen, N-linked glycosylation inhibitor project, D54 ERlucT cells, luminescence, set 2. D54 ERlucT glycosylation luciferase reporter, 24 h; percent of 100 nM tunicamycin response. reporter increase, % at 12.5 µM. 360,000 compounds, 0.23% hits;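 active = mean luciferase reporter signal, scaled so untreated is 0 and the glycosylation-blocking control 100, at or above a set limit in every replicate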;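 also: luciferase carries N-glycosylation sites so blocking glycosylation raises the light; 0% = median of neutral control wells and 100% = median of 100 nM tunicamycin wells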
SR-BI DiI-HDL act: activators of SR-BI mediated DiI-HDL uptake, primary screen, ldlA[mSR-BI] CHO cells, DiI fluorescence; 3 h; 100 = double the neutral-control signal; activation, % at 12.5 µM; 320,000 compounds, 0.096% hits; AID 504775, 2011;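 active = mean replicate activation of at least 60% and every replicate at or above 60%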;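 also: 0% = median plate neutral-control signal and 100% = twice that signal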
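System: CHO ldlA[mSR-BI] cells / Medium: HEPES-buffered (25 mM, pH 7.4) F12 plus 0.5% BSA / Probe or stimulus: labelled HDL, 10 µg/mL / Doses: single compound concentration, delivered by pin transfer / Schedule: 3 h, 37 °C / Measured by: DiI fluorescence, bottom read / Measure: cell-associated DiI fluorescence as measure of HDL uptake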
Env fusion inh: inhibitors of HIV-1 Env-driven cell-cell fusion, primary screen, HeLa-JRFL effector, CEM21 target cells, luciferase | inhibition, % at 12.3 µM | 360,000 compounds, 1.1% hits;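 active = mean replicate inhibition score of at least 50 and every replicate individually at or above 50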;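 also: 0% = plate neutral controls and 100% = maraviroc near 300 nM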
Numbers without * were called inactive; x = not tested or not shown; [ ] = another dose, or the depositor's remark. Hits are enriched below; roughly 1.9% of the tested compounds scored in any of these assays.

SMILES	Rtt109 HAT inh	PglD DTNB	SR-BI DiI inh	Glyco luc inh	SR-BI DiI-HDL act	Env fusion inh
CC(C)C(=O)Nc1nnc(CCN2CCCCC2)s1	52*	7	-15	1	15	-62
COc1cccc(NC(=O)N2C[C@H](O)COC[C@H]3O[C@@H](CC(=O)N(C)C)CC[C@@H]32)c1	x	0	x	x	x	3[16.7 µM]
CO[C@H]1CN(C)C(=O)c2cc(NC(=O)Nc3ccccc3)ccc2OC[C@@H](C)N(CC2CC2)C[C@H]1C	x	-1	x	x	x	x
CCNC(=S)Nc1cc2oc3ccccc3c2cc1OC	5	2	84*	0	-84	-35
Cc1ccc(S(=O)(=O)N2CCC(C(=O)Nc3ccc(S(=O)(=O)N4CCOCC4)cc3)CC2)cc1	5	1	-36	-3	36	29
O=CNc1cc(-c2ccccc2Oc2ccccc2)cn2c(-c3ccc(F)cc3)cnc12	x	2	x	10	x	-45
CCOC(=O)CNC(=O)N1CCc2ccc(NC(=O)c3ccccc3Cl)cc2C1	0	2	96*	8	-96	4
CCN(CC)S(=O)(=O)c1ccc(N2CCOCC2)c(NC(=O)c2ccco2)c1	1	2	-1	2	1	58*
C[C@H]1CN([C@@H](C)CO)C(=O)Cc2cc(NC(=O)Nc3ccc4c(c3)OCO4)ccc2O[C@@H]1CN(C)S(=O)(=O)c1cccs1	x	0	x	x	x	10[16.7 µM]
O=C(C[C@@H]1CC[C@@H](NC(=O)Nc2ccc(F)cc2)[C@H](CO)O1)NCc1ccccn1	x	-2	x	x	x	-5[16.7 µM]
CN(C)S(=O)(=O)c1ccc(N2CCCC2)c(C(=O)Nc2ccccc2)c1	-4	3	-18	46*	18	40
CCOC(=O)c1csc(NC(=O)c2ccc(OC)c(OC)c2)n1	-2	2	77*	3	-77	x
Cc1ccc(C(=O)n2c3ccccc3c3ccccc32)cc1	-9	x	74*	17	-74	x
O=C(NCc1ccccc1)c1ccc(S(=O)(=O)N2CCCc3ccccc32)cc1	4	-5	28	-2	-28	2
NCC[C@@H]1CC[C@H](NC(=O)C2CCCC2)[C@H](CO)O1	x	-2	x	x	x	-1[16.7 µM]
CS(=O)(=O)N1CCN(c2ccccc2NC(=O)c2cc3ccccc3o2)CC1	13	-7	75*	7	-75	-50
CC(Nc1cc(C)cc(C)c1)=[N+](C)CCNS(=O)(=O)c1ccc(Cl)cc1	-3	-2	7	-2	-7	61*
O=C(C[C@H]1CC[C@@H]2[C@H](COC[C@@H](O)CN2C(=O)Nc2ccc(Cl)c(Cl)c2)O1)NCc1ccncc1	x	1	x	x	x	21[16.7 µM]
COc1ccc(Cl)cc1NC(=O)Nc1cnccn1	1	x	14	0	-14	71*
CC(=O)Nc1ccc(NC2=C/C(=N/S(=O)(=O)c3cccs3)c3ccccc3C2=O)cc1	-10	x	5	-17	-5	-8
COC(=O)C1=C(C(=O)OC)[C@]2([C@@H]3CC=CCN[C@@H](Cc4ccccc4)C(=O)N3Cc3ccccc3)C=C[C@H]1O2	-2	-5	-27	-9	27	73*
C[C@@H]1CCCCO[C@@H](CN(C)Cc2ccccc2)[C@@H](C)CN([C@@H](C)CO)C(=O)c2cc(NC(=O)CCCN(C)C)ccc2O1	x	-1	x	x	x	-7[16.7 µM]
C[C@@H]1CN([C@@H](C)CO)C(=O)c2cc(-c3ccccc3)cnc2O[C@@H]1CN(C)C(=O)NC1CCCC1	x	0	x	x	x	20[16.7 µM]
CCOc1ccc(/C=N/NC(=O)c2nnn(-c3nonc3N)c2-c2ccc(OCC)cc2)cc1	10	-5	69	3	-69	22
